Data set [1] concerns the target T1, Bromodomain-containing protein 4 (Homo sapiens, UniProt O60885). Description: Inhibition of BRD4 interaction with AMPK in human MDA-MB-231 cells at 3 uM by co-immunoprecipitation assay. It is filed as cell-based. In a few lines: (§1)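 Cells lysed in RIPA buffer (40 mM Tris-HCl pH 7.5, 150 mM NaCl, 0.5% NP-40, 5% glycerol, 10 mM NaF, protease inhibitors). Lysates incubated overnight at 4 °C with BRD4 or p53 antibody plus protein A/G beads, washed 3 times, resolved on 10% SDS-PAGE and blotted for AMPKα or p53.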

Data set [2] deals with MCF7. Kind of data set: Induction of autophagy in human MCF7 cells assessed as downregulation of p62/SQSTM1 expression at 1.5 uM measured up to 36 hrs by Western blot analysis. Format: functional, cell-based. In a few lines:
(§2)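 MCF-7 (1.5 µM) or MDA-MB-231 (3 µM) cells treated for indicated times. Adherent and floating cells lysed in RIPA with 1 mM PMSF, 4°C for 1 h. Equal protein run on 10-15% SDS-PAGE, transferred to PVDF, blocked with milk or BSA, probed with primary then HRP secondary antibodies, ECL detection; β-actin as loading control.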

Data set [3] deals with Mus musculus. Description: Induction of cleavage of caspase-3 in BALB/c mouse xenografted with human MDA-MB-231 cells at 100 mg/kg, ig administered once a day for 27 days by Western blot analysis. Format: functional, organism-based. In a few lines:
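Female BALB/c nude mice (6-8 weeks) given 5×10^6 MCF-7 or MDA-MB-231 cells subcutaneously. At 100 mm3 tumours, dosed intragastrically once daily (25, 50, 100 mg/kg, or vehicle) for 24 or 27 days. Excised tumours lysed and probed by western blot for caspase-3 cleavage.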

For data set [4], the target named is T1, Bromodomain-containing protein 4. Description: Inhibition of BRD4 in human MDA-MB-231 cells assessed as downregulation of c-Myc expression at 3 uM measured up to 36 hrs by Western blot analysis. Format: cell-based. In a few lines:
(§3)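 MCF-7 (1.5 μM) or MDA-MB-231 (3 μM) cells treated for indicated times. Adherent and floating cells lysed in RIPA with 1 mM PMSF. Equal protein run on 10-15% SDS-PAGE, blotted to PVDF, blocked in milk or BSA, HRP/ECL detection. β-actin loading control.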

Data set [5] has the same target. Kind of data set: Inhibition of BRD4 in human MCF7 cells assessed as increase in ULK1 phosphorylation at ser317 at 1.5 uM up to 36 hrs by Western blot analysis. Format: cell-based. In a few lines:
as §3

In data set [6] the test system is MDA-MB-231. Description: Induction of autophagy in human MDA-MB-231 cells assessed as upregulation of beclin1 expression at 3 uM measured up to 36 hrs by Western blot analysis. It is filed as functional, cell-based. The method in brief:
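MDA-MB-231 cells (DMEM, 10% FBS, 37 °C, 5% CO2) exposed to 3 μM for indicated times. Adherent and floating cells collected, lysed in RIPA with 1 mM PMSF at 4 °C for 1 h. Protein quantified by DC assay, resolved on 10-15% SDS-PAGE, blotted to PVDF, ECL detection.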

For data set [7], the target named is AMP-activated protein kinase, AMPK (Homo sapiens) (UniProt P54646+O43741+P54619+Q9UGJ0+Q9Y478+Q13131+Q9UGI9). Description: Activation of AMPK (unknown origin) at 1 to 10^6 nM using MBP as substrate after 60 mins in presence of ATP by […] assay. In a few lines: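 ADP-Glo luminescent kinase assay; AMPK or ULK1 enzyme, substrate, ATP and compound diluted in 40 mM Tris pH 7.5, 20 mM MgCl2, 0.1 mg/ml BSA, 50 µM DTT. Enzyme (10 ng) mixed with MBP (0.1 µg/µl)/ATP (10 µM) and compound, 60 min at room temperature. ADP-Glo reagent 40 min, then detection reagent 30 min, luminescence read; signal rises with kinase activity.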

For data set [8], the target named is T1, Bromodomain-containing protein 4. Kind of data set: Inhibition of BRD4 in human MDA-MB-231 cells assessed as reduction in FIP200 protein expression at 3 uM up to 36 hrs by Western blot analysis. Format: cell-based. The method in brief:
as §3

Data set [9] has as its system Mus musculus. Kind of data set: In vivo inhibition of c-Myc expression in BALB/c mouse xenografted with human MCF7 cells at 100 mg/kg, ig administered once a day for 24 days by Western blot analysis. Format: functional, organism-based. In a few lines: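 Tumor tissues excised from MCF-7 or MDA-MB-231 xenograft mice were lysed and analysed by western blot for BRD4, c-Myc, LC3 and cleaved caspase-3.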

In data set [10] the test system is MCF7. Kind of data set: Induction of autophagy in human MCF7 cells assessed as reduction in cell viability at 1.5 uM administered at 1 hr post […] addition by MTT assay. It is filed as functional, cell-based. The method in brief: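 MCF-7 cells pretreated with 3-MA (1 mM) for 1 h, then given 1.5 µM. Viability read by MTT: 4 h incubation with MTT, formazan dissolved in DMSO, absorbance at 570 nm.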

In data set [11] the target is T1, Bromodomain-containing protein 4. Description: Inhibition of BRD4 in human MCF7 cells assessed as induction of AMPKalpha phosphorylation at thr172 at 1.5 uM in presence of ATG5 siRNA by Western blot analysis. It is filed as cell-based. In a few lines:
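Cells given 50 nM ATG5 or negative-control siRNA (Lipofectamine RNAiMAX) and used 48 h later, then exposed to 1.5 μM (MCF-7) or 3 μM (MDA-MB-231). p-AMPKα analysed by western blot with β-actin loading control.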

Data set [12] has the same target. Kind of data set: Inhibition of BRD4 interaction with AMPK in human MCF7 cells at 1.5 uM by co-immunoprecipitation assay. Format: cell-based. The method in brief:
as §1

Data set [13] relates to MDA-MB-231. Description: Induction of autophagy in human MDA-MB-231 cells assessed as LC3 lipidation at 3 uM in presence of ATG5 siRNA by Western blot analysis. Format: functional, cell-based.
Data set [14] has as its system MCF7. Kind of data set: Induction of autophagy in human MCF7 cells assessed as downregulation of p62/SQSTM1 expression at 1.5 uM in presence of ATG5 siRNA by Western blot analysis. Format: functional, cell-based.
The subject of data set [15] is MCF7. Kind of data set: Induction of autophagy in human MCF7 cells assessed as induction of autophagic vacuoles at 1.5 uM by MDC-based fluorescence microscopy. Format: functional, cell-based. In a few lines: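 MCF-7 cells treated with 1.5 µM for indicated times. Stained with 0.05 mM monodansylcadaverine and autophagic vacuoles observed by fluorescence microscopy.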

The subject of data set [16] is MCF7. Kind of data set: Antiproliferative activity against human MCF7 cells after 24 hrs by MTT assay. It is filed as functional, cell-based. The following applies: MCF7, 24 h.
The subject of data set [17] is MCF7. Description: Effect on AKT expression in human MCF7 cells at 1.5 uM measured up to 36 hrs by Western blot analysis. Format: ADME, cell-based. To be noted: mcf7, 36 h. The method in brief:
as §2

Data set [18] concerns the target T1, Bromodomain-containing protein 4. Description: Inhibition of BRD4 in human MCF7 cells assessed as reduction in FIP200 protein expression at 1.5 uM up to 36 hrs by Western blot analysis. Format: cell-based. In a few lines:
as §3

The next data set has as its system MDA-MB-468. Kind of data set: Induction of autophagy in human MDA-MB-468 cells assessed as increase in LC3-2 expression expression measured up to 48 hrs by Western blot analysis. It is filed as functional, cell-based.
The target in data set [19] is T1, Bromodomain-containing protein 4. Description: Inhibition of BRD4 in human MCF7 cells assessed as increase in ATG13 phosphorylation at ser318 at 1.5 uM up to 36 hrs by Western blot analysis. Format: cell-based. The method in brief: as §3

The source made the active and inactive calls. The calls are words filed in the database; no cut-off is given here.

For `Cc1cc(-c2nc3sc4c(c3c(=O)[nH]2)CCN(C)C4)cc(C)c1O`, the inhibition entry in [1], in [4], in data set [5], in [8], in data set [11] and in [12] was “Active” in each case. Moreover, the inhibition entry in data set [18] and in data set [19] was “Active” each time. Further, the result in the data set on MCF7 [2], with Mus musculus [3], in the data set with MDA-MB-231 [6], with Mus musculus [9], in the data set on MCF7 [15] and in the data set on MDA-MB-468 was Active. For the same compound, the result (in data set [7]; with MCF7 [10]; in the data set with MDA-MB-231 [13]; with MCF7 [14]) was inactive. Moreover, in the data set with MCF7 [16], the IC50 was 1.62 µM. Moreover, the Activity entry in the data set with MCF7 [17] was “Non-Toxic”.
